Results reported in ChEMBL document CHEMBL4715736, “Identification of anticancer agents based on the thieno[2,3-b]pyridine and 1H-pyrazole molecular scaffolds” (2016).

System: MCF7
Test: Growth inhibition of human MCF7 cells assessed as cell growth at 100 uM incubated for 48 hrs by sulforhodamine B assay relative to control
Type: functional
Conditions: read-out: Activity

SMILES | growth at 100 µM
Nc1c(C(=O)Nc2ccccc2)sc2nc3c(cc12)CN(Cc1ccccc1)CC3 | 14%

System: SR
Test: Growth inhibition of human SR cells incubated for 48 hrs by sulforhodamine B assay
Type: functional
Conditions: not given
How it was run: (§1)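 NCI DTP 60-line human tumour panel. Dose-response curves were run only for ligands active in the initial 10 µM screen. GI50 (concentration giving 50% of maximal inhibition of proliferation) and TGI (concentration giving total growth inhibition) were derived from these curves.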

SMILES | GI50 | LC50 | TGI
Nc1c(C(=O)Nc2ccccc2)sc2nc3c(cc12)CN(Cc1ccccc1)CC3 | 13.1 µM | > 100 µM | > 100 µM

System: HCT-116
Test: Growth inhibition of human HCT-116 cells assessed as cell growth at 1 uM incubated for 48 hrs by sulforhodamine B assay relative to control
Type: functional
Conditions: read-out: Activity

SMILES | growth at 1 µM
Nc1c(C(=O)Nc2ccccc2)sc2nc3c(cc12)CN(Cc1ccccc1)CC3 | 86%

System: PC-3
Test: Growth inhibition of human PC-3 cells assessed as cell growth at 0.1 uM incubated for 48 hrs by sulforhodamine B assay relative to control
Type: functional
Conditions: read-out: Activity

SMILES | growth at 0.1 µM
Nc1c(C(=O)Nc2ccccc2)sc2nc3c(cc12)CN(Cc1ccccc1)CC3 | 91%

System: M14
Test: Growth inhibition of human M14 cells assessed as cell growth at 1 uM incubated for 48 hrs by sulforhodamine B assay relative to control
Type: functional
Conditions: read-out: Activity

SMILES | growth at 1 µM
Nc1c(C(=O)Nc2ccccc2)sc2nc3c(cc12)CN(Cc1ccccc1)CC3 | 91%

System: HOP-92
Test: Growth inhibition of human HOP-92 cells assessed as cell growth at 0.1 uM incubated for 48 hrs by sulforhodamine B assay relative to control
Type: functional
Conditions: read-out: Activity

SMILES | growth at 0.1 µM
Nc1c(C(=O)Nc2ccccc2)sc2nc3c(cc12)CN(Cc1ccccc1)CC3 | 86%

System: HCC 2998
Test: Growth inhibition of human HCC 2998 cells assessed as cell growth at 100 uM incubated for 48 hrs by sulforhodamine B assay relative to control
Type: functional
Conditions: read-out: Activity
How it was run: (§2)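 NCI Developmental Therapeutics Program NCI60 panel. Compounds that were active in the 10 µM one-dose screen went on to dose–response testing. Growth at each concentration is expressed relative to untreated control (100%). GI50 (concentration giving 50% of maximal inhibition of proliferation) and TGI (concentration giving total growth inhibition) were derived from the curves.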

SMILES | growth at 100 µM
Nc1c(C(=O)Nc2ccccc2)sc2nc3c(cc12)CN(Cc1ccccc1)CC3 | 47%

System: OVCAR-4
Test: Growth inhibition of human OVCAR-4 cells assessed as cell growth at 100 uM incubated for 48 hrs by sulforhodamine B assay relative to control
Type: functional
Conditions: read-out: Activity

SMILES | growth at 100 µM
Nc1c(C(=O)Nc2ccccc2)sc2nc3c(cc12)CN(Cc1ccccc1)CC3 | -19%

System: MDA-MB-231
Test: Growth inhibition of human MDA-MB-231 cells assessed as cell growth at 0.1 uM incubated for 48 hrs by sulforhodamine B assay relative to control
Type: functional
Conditions: read-out: Activity

SMILES | growth at 0.1 µM
Nc1c(C(=O)Nc2ccccc2)sc2nc3c(cc12)CN(Cc1ccccc1)CC3 | 100%

System: SK-OV-3
Test: Growth inhibition of human SK-OV-3 cells assessed as cell growth at 0.1 uM incubated for 48 hrs by sulforhodamine B assay relative to control
Type: functional
Conditions: read-out: Activity

SMILES | growth at 0.1 µM
Nc1c(C(=O)Nc2ccccc2)sc2nc3c(cc12)CN(Cc1ccccc1)CC3 | 93%

System: Hs-578T
Test: Growth inhibition of human Hs-578T cells assessed as cell growth at 1 uM incubated for 48 hrs by sulforhodamine B assay relative to control
Type: functional
Conditions: read-out: Activity

SMILES | growth at 1 µM
Nc1c(C(=O)Nc2ccccc2)sc2nc3c(cc12)CN(Cc1ccccc1)CC3 | 78%

System: T47D
Test: Growth inhibition of human T47D cells assessed as cell growth at 1 uM incubated for 48 hrs by sulforhodamine B assay relative to control
Type: functional
Conditions: read-out: Activity

SMILES | growth at 1 µM
Nc1c(C(=O)Nc2ccccc2)sc2nc3c(cc12)CN(Cc1ccccc1)CC3 | 83%

System: LOX IMVI
Test: Growth inhibition of human LOX IMVI cells assessed as cell growth at 1 uM incubated for 48 hrs by sulforhodamine B assay relative to control
Type: functional
Conditions: read-out: Activity

SMILES | growth at 1 µM
Nc1c(C(=O)Nc2ccccc2)sc2nc3c(cc12)CN(Cc1ccccc1)CC3 | 98%

System: MCF7
Test: Growth inhibition of human MCF7 cells incubated for 48 hrs by sulforhodamine B assay
Type: functional
Conditions: not given
How it was run: (§3)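 NCI60 panel at the NCI Developmental Therapeutics Program. Only compounds active in the 10 µM screen went to dose-response testing. GI50, the concentration giving 50% of maximal inhibition of proliferation, and TGI, the concentration giving total growth inhibition, were derived from the dose-response curves.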

SMILES | GI50 | TGI
Nc1c(C(=O)Nc2ccccc2)sc2nc3c(cc12)CN(Cc1ccccc1)CC3 | 12.1 µM | > 100 µM

Same assay, conditions: read-out: LC50 (the source's name)

SMILES | CC50
Nc1c(C(=O)Nc2ccccc2)sc2nc3c(cc12)CN(Cc1ccccc1)CC3 | > 100 µM

System: HCC 2998
Test: Growth inhibition of human HCC 2998 cells assessed as cell growth at 0.1 uM incubated for 48 hrs by sulforhodamine B assay relative to control
Type: functional
Conditions: read-out: Activity
How it was run: as §2

SMILES | growth at 0.1 µM
Nc1c(C(=O)Nc2ccccc2)sc2nc3c(cc12)CN(Cc1ccccc1)CC3 | 97%

System: SF-268
Test: Growth inhibition of human SF-268 cells assessed as cell growth at 1 uM incubated for 48 hrs by sulforhodamine B assay relative to control
Type: functional
Conditions: read-out: Activity

SMILES | growth at 1 µM
Nc1c(C(=O)Nc2ccccc2)sc2nc3c(cc12)CN(Cc1ccccc1)CC3 | 85%

System: RXF 393
Test: Growth inhibition of human RXF 393 cells assessed as cell growth at 1 uM incubated for 48 hrs by sulforhodamine B assay relative to control
Type: functional
Conditions: read-out: Activity

SMILES | growth at 1 µM
Nc1c(C(=O)Nc2ccccc2)sc2nc3c(cc12)CN(Cc1ccccc1)CC3 | 87%

System: CAKI-1
Test: Growth inhibition of human CAKI-1 cells incubated for 48 hrs by sulforhodamine B assay
Type: functional
Conditions: not given
How it was run: as §2

SMILES | GI50 | TGI
Nc1c(C(=O)Nc2ccccc2)sc2nc3c(cc12)CN(Cc1ccccc1)CC3 | 19.7 µM | > 100 µM

Same assay, conditions: read-out: LC50 (the source's name)

SMILES | CC50
Nc1c(C(=O)Nc2ccccc2)sc2nc3c(cc12)CN(Cc1ccccc1)CC3 | > 100 µM

System: HT-29
Test: Growth inhibition of human HT-29 cells assessed as cell growth at 1 uM incubated for 48 hrs by sulforhodamine B assay relative to control
Type: functional
Conditions: read-out: Activity

SMILES | growth at 1 µM
Nc1c(C(=O)Nc2ccccc2)sc2nc3c(cc12)CN(Cc1ccccc1)CC3 | 101%

System: SNB-75
Test: Growth inhibition of human SNB-75 cells incubated for 48 hrs by sulforhodamine B assay
Type: functional
Conditions: not given
How it was run: as §1

SMILES | GI50 | TGI
Nc1c(C(=O)Nc2ccccc2)sc2nc3c(cc12)CN(Cc1ccccc1)CC3 | 1.32 µM | 3.5 µM

System: NCI-H23
Test: Growth inhibition of human NCI-H23 cells assessed as cell growth at 0.1 uM incubated for 48 hrs by sulforhodamine B assay relative to control
Type: functional
Conditions: read-out: Activity

SMILES | growth at 0.1 µM
Nc1c(C(=O)Nc2ccccc2)sc2nc3c(cc12)CN(Cc1ccccc1)CC3 | 101%

System: OVCAR-8
Test: Growth inhibition of human OVCAR-8 cells assessed as cell growth at 1 uM incubated for 48 hrs by sulforhodamine B assay relative to control
Type: functional
Conditions: read-out: Activity

SMILES | growth at 1 µM
Nc1c(C(=O)Nc2ccccc2)sc2nc3c(cc12)CN(Cc1ccccc1)CC3 | 98%

System: MDA-MB-435
Test: Growth inhibition of human MDA-MB-435 cells incubated for 48 hrs by sulforhodamine B assay
Type: functional
Conditions: not given
How it was run: as §3

SMILES | GI50 | TGI
Nc1c(C(=O)Nc2ccccc2)sc2nc3c(cc12)CN(Cc1ccccc1)CC3 | 3.43 µM | 71.6 µM

Same assay, conditions: read-out: LC50 (the source's name)

SMILES | CC50
Nc1c(C(=O)Nc2ccccc2)sc2nc3c(cc12)CN(Cc1ccccc1)CC3 | > 100 µM

System: NCI-H226
Test: Growth inhibition of human NCI-H226 cells assessed as cell growth at 0.01 uM incubated for 48 hrs by sulforhodamine B assay relative to control
Type: functional
Conditions: read-out: Activity

SMILES | growth at 0.01 µM
Nc1c(C(=O)Nc2ccccc2)sc2nc3c(cc12)CN(Cc1ccccc1)CC3 | 98%

System: CCRF-CEM
Test: Growth inhibition of human CCRF-CEM cells assessed as cell growth at 0.01 uM incubated for 48 hrs by sulforhodamine B assay relative to control
Type: functional
Conditions: read-out: Activity
How it was run: as §2

SMILES | growth at 0.01 µM
Nc1c(C(=O)Nc2ccccc2)sc2nc3c(cc12)CN(Cc1ccccc1)CC3 | 96%

System: RXF 393
Test: Growth inhibition of human RXF 393 cells assessed as cell growth at 0.1 uM incubated for 48 hrs by sulforhodamine B assay relative to control
Type: functional
Conditions: read-out: Activity

SMILES | growth at 0.1 µM
Nc1c(C(=O)Nc2ccccc2)sc2nc3c(cc12)CN(Cc1ccccc1)CC3 | 94%

System: OVCAR-5
Test: Growth inhibition of human OVCAR-5 cells incubated for 48 hrs by sulforhodamine B assay
Type: functional
Conditions: not given
How it was run: as §1

SMILES | GI50 | TGI
Nc1c(C(=O)Nc2ccccc2)sc2nc3c(cc12)CN(Cc1ccccc1)CC3 | > 100 µM | > 100 µM

Same assay, conditions: read-out: LC50 (the source's name)

SMILES | CC50
Nc1c(C(=O)Nc2ccccc2)sc2nc3c(cc12)CN(Cc1ccccc1)CC3 | > 100 µM

System: MDA-MB-435
Test: Growth inhibition of human MDA-MB-435 cells assessed as cell growth at 100 uM incubated for 48 hrs by sulforhodamine B assay relative to control
Type: functional
Conditions: read-out: Activity

SMILES | growth at 100 µM
Nc1c(C(=O)Nc2ccccc2)sc2nc3c(cc12)CN(Cc1ccccc1)CC3 | -6%

System: T47D
Test: Growth inhibition of human T47D cells assessed as cell growth at 0.1 uM incubated for 48 hrs by sulforhodamine B assay relative to control
Type: functional
Conditions: read-out: Activity

SMILES | growth at 0.1 µM
Nc1c(C(=O)Nc2ccccc2)sc2nc3c(cc12)CN(Cc1ccccc1)CC3 | 79%

System: SK-MEL-5
Test: Growth inhibition of human SK-MEL-5 cells assessed as cell growth at 0.1 uM incubated for 48 hrs by sulforhodamine B assay relative to control
Type: functional
Conditions: read-out: Activity

SMILES | growth at 0.1 µM
Nc1c(C(=O)Nc2ccccc2)sc2nc3c(cc12)CN(Cc1ccccc1)CC3 | 100%

System: SK-MEL-28
Test: Growth inhibition of human SK-MEL-28 cells assessed as cell growth at 0.01 uM incubated for 48 hrs by sulforhodamine B assay relative to control
Type: functional
Conditions: read-out: Activity

SMILES | growth at 0.01 µM
Nc1c(C(=O)Nc2ccccc2)sc2nc3c(cc12)CN(Cc1ccccc1)CC3 | 100%

System: HCT-116
Test: Growth inhibition of human HCT-116 cells assessed as cell growth at 0.1 uM incubated for 48 hrs by sulforhodamine B assay relative to control
Type: functional
Conditions: read-out: Activity

SMILES | growth at 0.1 µM
Nc1c(C(=O)Nc2ccccc2)sc2nc3c(cc12)CN(Cc1ccccc1)CC3 | 92%

System: U-251
Test: Growth inhibition of human U-251 cells assessed as cell growth at 0.1 uM incubated for 48 hrs by sulforhodamine B assay relative to control
Type: functional
Conditions: read-out: Activity

SMILES | growth at 0.1 µM
Nc1c(C(=O)Nc2ccccc2)sc2nc3c(cc12)CN(Cc1ccccc1)CC3 | 98%

System: OVCAR-8
Test: Growth inhibition of human OVCAR-8 cells incubated for 48 hrs by sulforhodamine B assay
Type: functional
Conditions: not given
How it was run: as §1

SMILES | GI50 | TGI
Nc1c(C(=O)Nc2ccccc2)sc2nc3c(cc12)CN(Cc1ccccc1)CC3 | 16.8 µM | > 100 µM

Same assay, conditions: read-out: LC50 (the source's name)

SMILES | CC50
Nc1c(C(=O)Nc2ccccc2)sc2nc3c(cc12)CN(Cc1ccccc1)CC3 | > 100 µM

System: SK-MEL-28
Test: Growth inhibition of human SK-MEL-28 cells incubated for 48 hrs by sulforhodamine B assay
Type: functional
Conditions: not given
How it was run: as §1

SMILES | GI50 | LC50 | TGI
Nc1c(C(=O)Nc2ccccc2)sc2nc3c(cc12)CN(Cc1ccccc1)CC3 | 23.2 µM | > 100 µM | > 100 µM
